# Experimental data pooled from the literature.
# Lines come from different studies, so protocols differ.
# Target: Rho-associated protein kinase 2 (ROCK2, Homo sapiens, UniProt O75116)
Structure (SMILES),assay,conditions,endpoint,value
CCN(CC)c1ccc(C2=NNC(=O)CC2C)cc1[N+](=O)[O-] (stereo not drawn),"enzyme activity, inhibitor",10 µM,remaining activity,99%
COc1cc(Nc2cnc(C#N)c(O[C@H](C)CN(C)C)n2)ncc1-c1cnn(C)c1,"enzyme activity, inhibitor, radiometric",1 µM,remaining activity,92%
CNc1cccc2cc(C(=O)Nc3ccc(C(=O)O)cc3)c(=O)[nH]c12,"enzyme activity, inhibitor",10 µM,inhibition,7.9%
COc1cc2ncnc(Nc3ccc(Oc4ccccc4)cc3C)c2cc1OC,"enzyme activity, inhibitor",1 µM,inhibition,1%
COc1ccc2c(c1)O[C@H](c1ccc(OC)c(OC)c1)C[C@@H]2NC(=O)C1(c2ccc3c(c2)OC(F)(F)O3)CC1,"cell-free assay, competition with immobilised ligand",1 µM,remaining binding,88%
Cn1c(=O)n(-c2ccc(C(C)(C)C#N)cc2)c2c3cc(-c4cnc5ccccc5c4)ccc3ncc21,"enzyme activity, inhibitor",10 µM,remaining activity,84%
FC(F)(F)c1ccc2c(c1)nc(-c1cccnc1)n2C1CC1,"cell-free assay, competition with immobilised ligand",1 µM,remaining binding,100%
Cc1sc(C(=O)NC2COC2)cc1-n1cc(NC(=O)Nc2c(F)cccc2Cl)cn1,"enzyme activity, inhibitor",10 µM,remaining activity,93.6%
O=C1NC(=O)c2cc(Nc3ccc(F)cc3)c(Nc3ccc(F)cc3)cc21,cell-free assay,0.5 µM,remaining signal,92.8%
CN(c1ncccc1CNc1nc(Nc2ccc3c(c2)CC(=O)N3)ncc1C(F)(F)F)S(C)(=O)=O,"enzyme activity, inhibitor",1 µM,inhibition,11.3%
CNC(=O)c1cc(Oc2ccc(NC(=O)Nc3ccc(Cl)c(C(F)(F)F)c3)cc2)ccn1,"enzyme activity, inhibitor",0.3 µM,inhibition,-11%
CN(C(=O)c1ccccc1)c1cc(N(C)c2ccc3c(c2)CCc2ccc(C(=O)NCCN4CCOCC4)cc2C3=O)ccc1F,"cell-free assay, competition with immobilised ligand",1 µM,remaining binding,100%
CC(C)(C)c1nc(-c2cccc(NS(=O)(=O)c3c(F)cccc3F)c2F)c(-c2ccnc(N)n2)s1,"enzyme activity, inhibitor, radiometric",1 µM,remaining activity,103%
CCCOc1ccc(OC)c(F)c1C(=O)c1ccc(C(=O)N[C@@H]2CNC[C@H]2NC(=O)c2ccc3[nH]ncc3c2)cc1,"enzyme activity, inhibitor",0.5 µM,remaining activity,6%
Cc1ccc(-n2nc(C(C)(C)C)cc2NC(=O)Nc2ccc(OCCN3CCOCC3)c3ccccc23)cc1,"enzyme activity, inhibitor",10 µM,inhibition,-3%
CS(=O)(=O)Nc1cccc(-c2csc(NC(=O)CSc3nc4nccnc4c(=O)n3CCc3ccccc3)n2)c1,"enzyme activity, inhibitor",10 µM,inhibition,5%
CC/C(=N\NC(=O)C(C)Nc1ccccc1)c1ccc(O)c(C)c1O (stereo not drawn),"enzyme activity, inhibitor",0.1 µM,inhibition,25.7%
CN([C@@H]1CCc2c(CC(=O)O)c3ccccc3n2C1)S(=O)(=O)c1ccc(F)cc1,"cell-free assay, competition with immobilised ligand",1 µM,remaining binding,100%
Cc1ccc(NC(=O)c2ccc(C)c(C(F)(F)F)c2)cc1C#Cc1nn(C2CCC(O)CC2)c2ncnc(N)c12 (stereo not drawn),cell-free assay,10 µM,remaining signal,56%
O=C1Nc2ccc(Cl)cc2C1=Cc1cc(Cl)c(O)c(Cl)c1,cell-free assay,0.5 µM,remaining signal,90.6%
Cc1cnc(NC2CCOCC2)nc1-n1cnc(C(=O)NC(CN)c2cc(F)cc(Cl)c2)c1 (stereo not drawn),"enzyme activity, inhibitor, radiometric",1 µM,remaining activity,25%
CN1CC(Oc2cnc(C#N)cc2-c2ccn3nc(NC(=O)C4CC4)cc3c2)C1,"enzyme activity, inhibitor",1 µM,inhibition,5%
Cn1cncc1C1=CN(c2ncnc3[nH]cnc23)CCS1,"enzyme activity, inhibitor, radiometric",2 µM,inhibition,93.3%
CN(C)CC#Cc1ccc(OCCCc2sc(N3CCc4cccc(C(=O)Nc5nc6ccccc6s5)c4C3)nc2C(=O)O)c(F)c1,"cell-free assay, competition with immobilised ligand",1 µM,remaining binding,100%
COc1cc(Cl)c(C(=O)N[C@@H](CN[C@H]2CC[C@@H](N)CC2)Cc2ccc(C#N)cc2)cc1-c1ccc(CN[C@H](C)c2ccc(C)cc2)o1,"enzyme activity, inhibitor",1 µM,remaining activity,96%
Cc1ccc(Nc2nccc(N(C)c3ccc4c(C)n(C)nc4c3)n2)cc1S(N)(=O)=O,"enzyme activity, inhibitor",0.3 µM,inhibition,-15%
CC(=O)C1=C(C)N(c2cccc(C(F)(F)F)c2)C(=O)N[C@@H]1c1ccc(C#N)nc1,"cell-free assay, competition with immobilised ligand",1 µM,remaining binding,86.1%
CS(=O)(=O)CCNCc1ccc(-c2ccc3ncnc(Nc4ccc(OCc5cccc(F)c5)c(Cl)c4)c3c2)o1,cell-free assay,0.5 µM,remaining signal,92.7%
CC(=O)N1CCC(c2ccc(C(=O)NC3=NCCN3)cc2C(F)(F)F)CC1,"cell-free assay, competition with immobilised ligand",1 µM,remaining binding,73%
CC(C)c1ccc(NC(=O)c2cccs2)c(-c2nc3ccccc3[nH]c2=O)c1,"enzyme activity, inhibitor",1 µM,activity vs control,119%
COc1cccc(CNC(=O)c2nc3scc(COCc4ccc(C(=O)O)cc4)c3c(=O)[nH]2)c1,"cell-free assay, competition with immobilised ligand",1 µM,remaining binding,69.1%
O=C(Nc1cnn(-c2csc(C(=O)NC3COC3)c2)c1)Nc1ccccc1Cl,"enzyme activity, inhibitor",5 µM,remaining activity,100%
CNCc1ccc(-c2cc(-c3nc(-c4ccc(S(=O)(=O)C(C)C)cc4)cnc3N)on2)cc1,"enzyme activity, inhibitor",2 µM,inhibition,13%
Cn1cnc(Br)c1C1=CN(c2ncnc3[nH]cnc23)CCS1,"enzyme activity, inhibitor, radiometric",50 nM,inhibition,18.6%
C[C@@H](N)[C@H]1CC[C@H](C(=O)Nc2ccncc2)CC1,cell-free assay,0.5 µM,remaining signal,26.3%
Nc1nc(NC2CCCCC2)sc1C(=O)c1ccccc1,"enzyme activity, inhibitor",10 µM,remaining activity,97%
